RGS4 act: potentiators or activators of RGS4 | AID 463111 | HEK293 M3R/inducible RGS4, carbachol calcium flux Fluo4; stronger effect = lower value | B-score at 10 µM | 310,000 compounds, 0.92% hits;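 active = B-score of the integrated calcium signal more than 4 SD below the library mean, with starting fluorescence not abnormally high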;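 also: negative B-score means reduced calcium response which marks RGS4 activation or potentiation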
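Detection: kinetic calcium fluorescence imaging with Fluo4-AM dye, 2 µM / Material: HEK293 cells with stable M3R and inducible RGS4 / Schedule: recording 10 s baseline at 1 Hz, 100 s post-agonist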
MrgX1 antagonist: blocks BAM8-22 activation of human MrgX1 receptor | AID 588676 | B-score at 10 µM | MRGX1-HEK293 calcium flux, Fluo-4, BAM8-22 antagonism; stronger effect = lower value | 310,000 compounds, 1.3% hits;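 active = calcium-response B-score plate-corrected more than 3 library SD below zero, starting fluorescence within 5 deviations, no agonist response on first addition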;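 also: peak minus trough fluorescence over baseline after final BAM8-22 challenge near maximal dose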
Target sequence (Q96LB2 whole entry, looked up): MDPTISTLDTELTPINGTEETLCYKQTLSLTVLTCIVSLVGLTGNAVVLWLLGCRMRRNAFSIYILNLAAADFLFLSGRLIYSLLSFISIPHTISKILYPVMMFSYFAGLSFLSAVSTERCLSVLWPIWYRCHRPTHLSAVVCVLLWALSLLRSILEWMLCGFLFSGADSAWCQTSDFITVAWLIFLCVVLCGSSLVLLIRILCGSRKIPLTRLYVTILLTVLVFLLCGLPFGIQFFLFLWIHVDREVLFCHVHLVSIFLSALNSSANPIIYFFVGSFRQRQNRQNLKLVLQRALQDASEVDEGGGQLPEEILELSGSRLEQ
MrgX1 ag: human MrgX1 receptor agonism, primary screen | AID 588627 | B-score at 10 µM | MrgX1-HEK293 cells, Fluo-4 calcium fluorescence, agonist mode; stronger effect = higher value | 310,000 compounds, 0.44% hits | Q96LB2;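 active = calcium response B-score plate-corrected fluorescence ratio at least 3 library SD, with starting fluorescence B-score inside 5 SD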
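Test system: HEK293 cells stably expressing human MrgX1 receptor; amount: 15,000 cells per well; doses: compound delivered in addition one of three; times: overnight plating before 1 h dye loading; detection: Fluo-4 NW calcium-flux fluorescence, kinetic read; read-out basis: B-scored fluorescence response ratio; controls: positive and negative controls per plate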
MrgX1 allo act: allosterically activates human MrgX1 receptor signaling | Q96LB2 | MrgX1-HEK293, Fluo-4 calcium flux, FDSS; stronger effect = higher value | B-score at 10 µM | 310,000 compounds, 0.63% hits | AID 588675;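 active = plate-corrected calcium response at least 3 library SD above typical, normal starting fluorescence, not activating the receptor alone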;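 also: compound read alongside a low EC10 to EC30 dose of BAM8-22 agonist; peak minus trough fluorescence over baseline measured at the second addition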
RGS4 inh: human RGS4 inhibition; P49798; HEK293 M3R/RGS4 inducible, Fluo-4 calcium flux; stronger effect = higher value; triggered by carbachol at its EC20; B-score at 10 µM; 310,000 compounds, 0.45% hits;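 active = B-score, a plate-corrected calcium signal, over three deviations above library mean, with baseline fluorescence within five deviations of library mean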;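 also: RGS4 expression induced by doxycycline in cells with stable M3 receptor; B-score is computed from the integrated fluorescence ratio over baseline after carbachol; higher B-score means a larger calcium signal and so more RGS4 inhibition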
Target sequence (P49798 whole entry, looked up): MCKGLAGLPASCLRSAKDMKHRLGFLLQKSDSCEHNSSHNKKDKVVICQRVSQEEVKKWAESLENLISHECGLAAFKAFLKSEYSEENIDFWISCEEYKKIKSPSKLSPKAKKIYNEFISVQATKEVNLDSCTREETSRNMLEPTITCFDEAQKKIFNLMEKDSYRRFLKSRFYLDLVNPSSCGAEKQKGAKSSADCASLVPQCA
MrgX1 antag conf: confirmation of human MrgX1 receptor antagonists | 2,300 compounds, 19% hits | shares compounds with MrgX1 antagonist | MrgX1-HEK293, BAM8-22 calcium flux, Fluo-4; stronger effect = lower value | remaining BAM8-22 calcium response % of control (stronger effect = lower value), % at 10 µM;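 active = remaining agonist calcium response no higher than 100% minus 3 SD of agonist-only control wells, with starting fluorescence near control levels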;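 also: agonist BAM8-22 given at a near maximal EC90 to ECmax level; peak minus minimum fluorescence divided by baseline after agonist addition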
HEK293 Ca flux: activity in parental HEK293 cells lacking MrgX1; shares compounds with MrgX1 antagonist; Fluo-4 calcium fluorescence, FDSS; fluorescence ratio F(max-min)/F0 at 10 µM; 4,000 compounds, 2% hits; AID 624111;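 active = duplicate-averaged calcium fluorescence ratio at least three times the standard deviation of buffer wells, a nonspecific response in parental cells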
HEK293 Ca counter: counter-screen for MrgX1 allosteric activators: effect in parental HEK293 cells; shares compounds with MrgX1 antagonist; parental HEK293 calcium flux, Fluo-4 fluorescence ratio; stronger effect = higher value; fluorescence ratio F(max-min)/F0 at 10 µM; 4,000 compounds, 0.4% hits; AID 624114;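 active = calcium fluorescence ratio, averaged over duplicates, at least 3 SD of the buffer-well ratio, meaning a nonspecific response in receptor-free cells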;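 also: untransfected parental HEK293 lacking MrgX1 used as counterscreen for MrgX1 allosteric activators; fluorescence change taken during the second addition on a kinetic imager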
HEK293 Ca cntr2: counter-screen for MrgX1 activators: effect in parental HEK293 cells | shares compounds with MrgX1 antagonist | Fluo-4 calcium fluorescence (FDSS); stronger effect = higher value | fluorescence ratio F(max-min)/F0 at 10 µM | 4,000 compounds, 8.7% hits;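 active = calcium fluorescence ratio at least three times the spread of buffer wells, meaning a non-specific response in parental cells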
Hits are given with their value. Rows were chosen to be rich in hits. Some 3.5% of all compounds tested hit in one or more screens of this group.

Screening CCN1C(=O)C(CC(=O)NCc2ccc(Cl)cc2)N(CC)C1=O (stereo not given) returned RGS4 act inactive, MrgX1 antagonist -5.1, MrgX1 ag inactive, MrgX1 allo act inactive, RGS4 inh inactive, MrgX1 antag conf inactive, HEK293 Ca flux inactive, HEK293 Ca counter inactive and HEK293 Ca cntr2 inactive.
COCCn1nnnc1C(c1cccs1)N1CCN(c2nc3ccccc3s2)CC1 (stereo not given) was read as RGS4 act inactive, MrgX1 antagonist inactive, MrgX1 ag inactive, MrgX1 allo act inactive and RGS4 inh inactive.
`O=C(CSc1ccc(F)cc1)Nc1ccc(C2SCCS2)cc1` gave RGS4 act inactive, MrgX1 antagonist inactive, MrgX1 ag inactive, MrgX1 allo act inactive and RGS4 inh inactive.
`O=C(NCCOC(=O)c1cccs1)c1cccnc1` gave RGS4 act inactive, MrgX1 antagonist -7.8, MrgX1 ag inactive, MrgX1 allo act inactive, RGS4 inh inactive, MrgX1 antag conf inactive, HEK293 Ca flux inactive, HEK293 Ca counter inactive and HEK293 Ca cntr2 inactive.
Screening N#Cc1sc2nc(-c3ccccc3)cc(-c3ccco3)c2c1N returned RGS4 act inactive, MrgX1 antagonist -10, MrgX1 ag inactive, MrgX1 allo act inactive, RGS4 inh inactive, MrgX1 antag conf inactive, HEK293 Ca flux inactive, HEK293 Ca counter inactive and HEK293 Ca cntr2 inactive.
`COc1ccc(-c2csc(NC(=O)c3cccc(S(=O)(=O)N4CCN(C)CC4)c3)n2)cc1` gave RGS4 act inactive, MrgX1 antagonist -5.8, MrgX1 ag inactive, MrgX1 allo act inactive, RGS4 inh inactive, MrgX1 antag conf inactive, HEK293 Ca flux inactive, HEK293 Ca counter inactive and HEK293 Ca cntr2 inactive.
Screening O=C(Nc1ccc(-c2ccccc2)cc1)c1ccc2c(c1)S(=O)(=O)c1ccccc1C2=O returned RGS4 act inactive, MrgX1 antagonist -4.7, MrgX1 ag inactive, MrgX1 allo act inactive, RGS4 inh inactive, MrgX1 antag conf inactive, HEK293 Ca flux inactive, HEK293 Ca counter inactive and HEK293 Ca cntr2 inactive.
Screening CC(/C=C1\SC(=S)N(NS(=O)(=O)c2ccc(C)cc2)C1=O)=C\c1ccccc1 returned RGS4 act -7.3, MrgX1 antagonist -14, MrgX1 ag inactive, MrgX1 allo act inactive, RGS4 inh inactive, MrgX1 antag conf inactive, HEK293 Ca flux inactive, HEK293 Ca counter inactive and HEK293 Ca cntr2 47.
For CCS(=O)(=O)C1=NN2C(=N)/C(=C\c3ccc(OS(=O)(=O)c4ccccc4)c(OC)c3)C(=O)N=C2S1 the results were RGS4 act inactive, MrgX1 antagonist inactive, MrgX1 ag inactive, MrgX1 allo act inactive and RGS4 inh inactive.
For COc1ccc2cc(CCNC(=O)c3ccc(Br)o3)c(=O)[nH]c2c1 the results were RGS4 act inactive, MrgX1 antagonist -5.3, MrgX1 ag inactive, MrgX1 allo act inactive, RGS4 inh inactive, MrgX1 antag conf inactive, HEK293 Ca flux inactive, HEK293 Ca counter inactive and HEK293 Ca cntr2 inactive.
`O=C(NCc1ccccc1)c1ccc2c(=O)[nH]c3c(C(=O)NCC4CCCO4)sc(=S)n3c2c1` (stereo not given) gave RGS4 act inactive, MrgX1 antagonist inactive, MrgX1 ag inactive, MrgX1 allo act inactive and RGS4 inh inactive.
For COc1ccccc1NS(=O)(=O)c1cc(NC(=O)c2ccc(Cl)nc2)ccc1Cl the results were RGS4 act inactive, MrgX1 antagonist -14, MrgX1 ag inactive, MrgX1 allo act inactive, RGS4 inh inactive, MrgX1 antag conf 54%, HEK293 Ca flux inactive, HEK293 Ca counter inactive and HEK293 Ca cntr2 inactive.
COc1ccc(NC(=O)C2CCCN(C(=O)Nc3ccc(F)cc3)C2)cc1 (stereo not given) was read as RGS4 act inactive, MrgX1 antagonist inactive, MrgX1 ag inactive, MrgX1 allo act inactive and RGS4 inh inactive.
Screening CCC(NC(=O)c1ccccc1NC(=O)c1ccco1)C(=O)O (stereo not given) returned RGS4 act inactive, MrgX1 antagonist -7.6, MrgX1 ag inactive, MrgX1 allo act inactive, RGS4 inh inactive, MrgX1 antag conf inactive, HEK293 Ca flux inactive, HEK293 Ca counter inactive and HEK293 Ca cntr2 inactive.
For Cc1cc(NC(=O)c2cccnc2)ccc1Br the results were RGS4 act inactive, MrgX1 antagonist -7.5, MrgX1 ag inactive, MrgX1 allo act inactive, RGS4 inh inactive, MrgX1 antag conf inactive, HEK293 Ca flux inactive, HEK293 Ca counter inactive and HEK293 Ca cntr2 inactive.
CCN1C(=O)[C@@H]2[C@@H](c3ccc(-c4ccc(Cl)c(Cl)c4)c(OC)c3)N3CCCC[C@@]3(C(=O)OC)[C@@H]2C1=O was read as RGS4 act inactive, MrgX1 antagonist inactive, MrgX1 ag inactive, MrgX1 allo act inactive and RGS4 inh inactive.
CN1\C(=C/C=C/C=C/C=[N+](C)C)C(C)(C)c2ccccc21 was read as RGS4 act inactive and RGS4 inh inactive.
Screening Cc1ccccc1NC(=O)CSc1nc(=O)n(CCN2CCOCC2)c2c1CCCC2 returned RGS4 act inactive, MrgX1 antagonist inactive, MrgX1 ag inactive, MrgX1 allo act inactive and RGS4 inh inactive.
For CC(C)CO/C(=N/S(=O)(=O)c1ccccc1)c1ccccc1 the results were RGS4 act inactive, MrgX1 antagonist inactive, MrgX1 ag inactive, MrgX1 allo act inactive and RGS4 inh inactive.
For O=C(Nc1cccc(Cl)c1)c1ccccc1 the results were MrgX1 antagonist inactive, MrgX1 ag inactive and MrgX1 allo act inactive.
Screening C[C@@H]1CCC(=O)N(C[C@@H](C)CSc2ccccc2)CC1 returned RGS4 act inactive, MrgX1 antagonist inactive, MrgX1 ag inactive, MrgX1 allo act inactive and RGS4 inh inactive.
`Cc1ccc(NC(=O)Cc2ccc(-c3ccccc3)cc2)nc1` gave RGS4 act inactive, MrgX1 antagonist -8.1, MrgX1 ag inactive, MrgX1 allo act inactive, RGS4 inh inactive, MrgX1 antag conf inactive, HEK293 Ca flux inactive, HEK293 Ca counter inactive and HEK293 Ca cntr2 inactive.
Cc1cc(SCC(=O)N/N=C/c2ccc(C(=O)O)cc2)nc2ccccc12 was read as RGS4 act inactive, MrgX1 antagonist inactive, MrgX1 ag inactive, MrgX1 allo act inactive and RGS4 inh inactive.
